Consider three compounds from ChEMBL document CHEMBL2062382, “Bicyclic C21 terpenoids from the marine sponge Clathria compressa” (J Nat Prod, 2012).

In brackets after ≈: the same amount, converted by molar mass. Activity calls are given as the source filed them. The rule behind the calls is not given here.

In data set [1] the test system is Staphylococcus aureus. The data set is described as follows: Antibacterial activity against vancomycin-resistant Staphylococcus aureus up to 128 ug/ml after 20 hrs by broth microdilution method. The data set is classed as functional, organism-based. A digest of the protocol:
(§1)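 ATCC strains grown on Müller-Hinton agar 37 °C 24 h, then in Müller-Hinton broth 37 °C 24 h. MIC by two-fold serial broth microdilution, 0.01 to 128 μg/mL; samples dissolved in 5% DMSO in water, final DMSO below 0.5% in all wells, duplicate. Mid-log cells at initial A600 0.001; read after 20 h at 37 °C with gentle shaking. Methicillin control included.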
Background: Broth dilution looks for growth in wells or tubes with falling amounts of substance.

In another data set the test system is Klebsiella pneumoniae. The experiment in a line: Antibacterial activity against Klebsiella pneumoniae ATCC 10031 at 128 ug/ml after 20 hrs by broth microdilution method. In kind it is functional, organism-based. A digest of the protocol: (§2)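 Strains are grown on Müller-Hinton agar at 37 °C for 24 h, then in Müller-Hinton broth at 37 °C for 24 h. Mid-log cells at an initial 600 nm absorbance of 0.001 are exposed to two-fold serial dilutions from 0.01 to 128 µg/mL, in duplicate. Samples are dissolved in 5% DMSO/H2O, giving final DMSO below 0.5% in wells and matched in controls. Methicillin is the reference. MIC is read after 20 h at 37 °C with gentle shaking.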

For the next data set, the system named is Escherichia coli. The experiment in a line: Antibacterial activity against Escherichia coli KCTC 1923 at 128 ug/ml after 20 hrs by broth microdilution method. In kind it is functional, organism-based.
For data set [2], the system named is Staphylococcus aureus. The experiment in a line: Antibacterial activity against methicillin-resistant Staphylococcus aureus ATCC 33591 up to 128 ug/ml after 20 hrs by broth microdilution method. The data set is classed as functional, organism-based. A digest of the protocol: as §1
Data set [3] deals with Staphylococcus aureus. The data set is described as follows: Antibacterial activity against Staphylococcus aureus ATCC 6538P up to 128 ug/ml after 20 hrs by broth microdilution method. The data set is classed as functional, organism-based. A digest of the protocol: as §2
Data set [4] is described as follows: Cytotoxicity against human BG02 cells at 40 uM. In kind it is cell-based. The following applies: bg02, 40 µM. A digest of the protocol:
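Growth inhibition of human embryonic stem cells (BG02) was tracked by real-time cell electronic sensing (RT-CES) in a 96-well format, with each compound tested at 40 µM.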

The test system of data set [5] is Staphylococcus aureus. The experiment in a line: Antibacterial activity against vancomycin-resistant Staphylococcus aureus after 20 hrs by broth microdilution method. In kind it is functional. The method in brief: as §1
For data set [6], the system named is Staphylococcus aureus. The data set is described as follows: Antibacterial activity against methicillin-resistant Staphylococcus aureus ATCC 33591 after 20 hrs by broth microdilution method. The data set is classed as functional. To be noted: ATCC 33591, 20 h. The method in brief:
as §1

For data set [7], the system named is Staphylococcus aureus. The experiment in a line: Antibacterial activity against Staphylococcus aureus ATCC 6538P after 20 hrs by broth microdilution method. In kind it is functional. A digest of the protocol: as §2

`C=C1CC[C@@H]2[C@](C)(CCC[C@@]2(C)/C=C/C=C(C)C)[C@H]1CC(=O)NCCS(=O)(=O)O` (relative stereo): the outcome with Staphylococcus aureus [1], with Klebsiella pneumoniae, in the data set with Escherichia coli, with Staphylococcus aureus [2] and with Staphylococcus aureus [3] was inactive. Further, the Activity entry in [4] is recorded as “Non-toxic”.

Regarding `C=C1CC[C@@H]2[C@](C)(CCC[C@@]2(C)/C=C/C=C(C)C)[C@H]1CC(=O)O` (relative stereo), the outcome in the data set with Klebsiella pneumoniae and with Escherichia coli was inactive. The values for the MIC in the data set on Staphylococcus aureus [5], with Staphylococcus aureus [6] and against Staphylococcus aureus [7] were 64 µg/mL (≈ 202 µM), 64 µg/mL (≈ 202 µM) and 32 µg/mL (≈ 101 µM), respectively. In addition, the Activity entry in [4] was “Non-toxic”.

With `C=C1CC[C@@H]2[C@](C)(CCC[C@@]2(C)/C=C/C(O)C(C)(C)O)[C@H]1CC(=O)NCCS(=O)(=O)O` (relative stereo), the result in the data set on Staphylococcus aureus [1], in the data set with Klebsiella pneumoniae, in the data set with Escherichia coli, in the data set on Staphylococcus aureus [2] and in the data set with Staphylococcus aureus [3] was inactive. Besides, the Activity entry in [4] is on record as “Non-toxic”.
